Test results as given in ChEMBL document CHEMBL1687745 (Antimicrob Agents Chemother, 2009).
Values after ≈ are worked out from the molar mass of the structure shown. Active and inactive are the calls of the source. The calls are words filed in the database; no cut-off is given here.

How the values were obtained:
Klebsiella pneumoniae = test: Antimicrobial activity against Klebsiella pneumoniae 5657 by broth microdilution method; assay type: functional
How it was run: (§1)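 Broth microdilution. Log-phase cultures (5 × 10^5 CFU/ml) seeded in 96-well plates with compound from 0 to 20 µM or 1% DMSO control. Incubated at 37°C for 16 to 20 h. Growth read as absorbance at 600 nm.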

Pseudomonas aeruginosa = test: Antimicrobial activity against Pseudomonas aeruginosa PAO1 by broth microdilution method; assay type: functional; how it was run: as §1
Enterococcus faecalis [1] = test: Antimicrobial activity against Enterococcus faecalis clinical isolate by broth microdilution method; assay type: functional; how it was run: as §1
Enterococcus faecium = test: Antimicrobial activity against vancomycin-resistant Enterococcus faecium B42762 by broth microdilution method; assay type: functional
[2] = test system: Burkholderia thailandensis; test: Antimicrobial activity against Burkholderia thailandensis by broth microdilution method; assay type: functional
Yersinia pestis [3] = test: Antimicrobial activity against Yersinia pestis by broth microdilution method; assay type: functional
Burkholderia mallei = test: Antimicrobial activity against Burkholderia mallei ATCC 23344 by broth microdilution method; assay type: functional
Bacillus pumilus = test: Antimicrobial activity against Bacillus pumilus clinical isolate by broth microdilution method; assay type: functional; how it was run: as §1
Enterococcus faecalis [4] = test: Antimicrobial activity against Enterococcus faecalis 29212 clinical isolate by broth microdilution method; assay type: functional
Burkholderia cepacia = test: Antimicrobial activity against Burkholderia cepacia clinical isolate by broth microdilution method; assay type: functional; how it was run: as §1
Bacillus anthracis [5] = test: Protection against Bacillus anthracis Sterne spores induced cell death in mouse J774A1 cells assessed as dead cells at 10 uM by Sytox green dye staining assay relative to untreated control; assay type: functional, J774.A1
Bacillus subtilis [6] = test: Inhibition of DNA synthesis in Bacillus subtilis BD54 at 5 X MIC by [3H]thymidine incorporation assay; assay type: functional, organism-based
How it was run: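 Precursors were [methyl-3H]thymidine (DNA), [5-3H]uridine (RNA), L-[4,5-3H]leucine (protein) and N-acetyl-D-[1-3H]glucosamine (cell wall). Samples taken over time, precipitated with equal volume of ice-cold 20% TCA, filtered on glass fibre, and counted. cpm plotted against time.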

Staphylococcus aureus [7] = test: Antimicrobial activity against methicillin-resistant Staphylococcus aureus 1094 by broth microdilution method; assay type: functional
[8] = test system: Mycolicibacterium smegmatis; test: Antimicrobial activity against Mycobacterium smegmatis 35798 by broth microdilution method; assay type: functional; how it was run: as §1
Staphylococcus aureus [9] = test: Antimicrobial activity against methicillin-resistant Staphylococcus aureus clinical isolate by broth microdilution method; assay type: functional
Bacillus subtilis [10] = test: Effect on bacterial membrane permeability in Bacillus subtilis BD54 upto 10 times MIC using DiSC3 fluorescent dye staining based fluorimetric assay; assay type: functional, organism-based
How it was run: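 B. subtilis BD54 grown in LB to OD600 0.4–0.5, washed, and resuspended to OD600 0.1 in 5 mM HEPES pH 7.4 with 20 mM glucose. Loaded with 1 µM DiSC3(5) for 10 min at room temperature, then 100 mM KCl added. […] Fluorescence read at 5 min (ex 622, em 670 nm). DNP 200 µg/ml positive control; mean ± SD of 8 wells.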

[11] = test system: Mycolicibacterium smegmatis; test: Antimicrobial activity against Mycobacterium smegmatis 19420 by broth microdilution method; assay type: functional; how it was run: as §1
Staphylococcus aureus [12] = test: Antimicrobial activity against Staphylococcus aureus ATCC 25923 by broth microdilution method; assay type: functional; how it was run: as §1
Bacillus licheniformis = test: Antimicrobial activity against Bacillus licheniformis clinical isolate by broth microdilution method; assay type: functional
Bacillus anthracis [13] = test: Antimicrobial activity against Bacillus anthracis Sterne vegetative cells by broth microdilution method; assay type: functional
Staphylococcus aureus [14] = test: Antimicrobial activity against Staphylococcus aureus by broth microdilution method; assay type: functional; how it was run: as §1
Bacillus anthracis [15] = test: Protection against Bacillus anthracis Sterne spores induced cell death in mouse J774A1 cells assessed as live viable cells at 10 uM by Sytox green dye staining assay relative to untreated control; assay type: functional, J774.A1
J774.A1 = test: Cytotoxicity against mouse J774A1 cells assessed as dead cells at 10 uM by Sytox green dye staining assay relative to untreated control; assay type: cell-based; conditions: j774.a1, 10 µM
How it was run: (§2)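 J774A.1 macrophages, not infected, treated with 1% DMSO control or compound at 10 µM. Sytox green (impermeant to live cells) added for 15 min at 37°C. Cells centrifuged, washed twice in complete medium containing antibiotics, and analysed by flow cytometry for percent live and dead cells.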

Escherichia coli = test: Antimicrobial activity against Escherichia coli J53 clinical isolate by broth microdilution method; assay type: functional
Enterococcus faecalis [16] = test: Antimicrobial activity against vancomycin-resistant Enterococcus faecalis ATCC 51575 by broth microdilution method; assay type: functional
[17] = Cytotoxicity against human HeLa cells after 3 days by MTS assay in presence of 10% fetal calf serum; assay type: cell-based
Brevibacillus brevis = test: Antimicrobial activity against Bacillus brevis clinical isolate by broth microdilution method; assay type: functional; how it was run: as §1
Staphylococcus aureus [18] = test: Antibacterial activity against Staphylococcus aureus Smith infected in Swiss Webster mouse assessed as assessed as protection against microbe-induced mortality at 10 mg/kg, iv administered as single dose 15 mins post bacterial challenge measured 48 hrs post infection; assay type: functional
How it was run: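 Swiss Webster mice (n = 10/group) were challenged i.p. with 8.3 × 10^8 CFU. After 15 min they received a single i.v. dose in 10% dimethyl acetamide–5% dextrose in water (pH 4.0), alongside vehicle and daptomycin (10 mg/kg) controls. Survival was followed for 48 h.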

Bacillus anthracis [19] = test: Antimicrobial activity against Bacillus anthracis Vollum clinical isolate by broth microdilution method; assay type: functional
Staphylococcus aureus [20] = test: Antibacterial activity against MBX 1090 resistant Staphylococcus aureus NCTC8325 isolates selected on 10 to 12 days of serial passage through MBX 1090; assay type: functional
How it was run: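 Eight independent S. aureus NCTC8325 cultures were grown with compound at 0.125× to 128× MIC. Each day, cells were passaged from the highest-concentration well still showing >50% of untreated growth, for up to 20 days. Colonies isolated from resistant cultures were confirmed by MIC assay.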

Yersinia pestis [21] = test: Antibacterial activity against Yersinia pestis CO92 infected in C57BL/6 mouse assessed as protection against microbe-induced mortality at 10 mg/kg, ip for 5 days every 6 hrs administered 6 hrs post bacterial challenge measured after 15 days post infection; assay type: functional; conditions: route intraperitoneal
[22] = Cytotoxicity against mouse J774A1 cells assessed as live viable cells at 10 uM by Sytox green dye staining assay relative to untreated control; assay type: cell-based, J774.A1; conditions: read-out: Activity; how it was run: as §2
Bacillus anthracis [23] = test: Inhibition of spore germination in Bacillus anthracis Sterne spores at MIC after 4 hrs; assay type: functional, organism-based
Bacillus subtilis [24] = test: Antimicrobial activity against Bacillus subtilis clinical isolate by broth microdilution method; assay type: functional
[25] = test system: Burkholderia pseudomallei; test: Antimicrobial activity against Burkholderia pseudomallei DD503 by broth microdilution method; assay type: functional
Bacillus anthracis [26] = test: Antimicrobial activity against Bacillus anthracis Ames by broth microdilution method in presence of 10% fetal calf serum; assay type: functional
Priestia megaterium = test: Antimicrobial activity against Bacillus megaterium clinical isolate by broth microdilution method; assay type: functional
[27] = test system: Mycolicibacterium smegmatis; test: Antimicrobial activity against Mycobacterium smegmatis 700009 by broth microdilution method; assay type: functional; how it was run: as §1
HeLa = test: Effect on cell membrane integrity in human HeLa cells assessed as lactate dehydrogenase release at 32 times MIC against Staphylococcus aureus by CytoTox ONE homogenous membrane integrity assay; assay type: cell-based
How it was run: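 Confluent HeLa cells in DMEM treated for 1 h with a range of compound concentrations, 1% DMSO final. […] LDH activity in the supernatant measured by a membrane-integrity kit.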

Bacillus anthracis [28] = test: Antibacterial activity against Bacillus anthracis Ames spores infected in C57BL/6 mouse assessed as mouse survival rate at 10 mg/kg, ip for 5 days every 6 hrs administered 6 hrs post bacterial challenge measured up to 20 days post infection; assay type: functional; conditions: route intraperitoneal
Bacillus anthracis [29] = test: microbe, parasite or virus in culture; conditions: Ames
Bacillus anthracis [30] = test: microbe, parasite or virus in culture; conditions: Ames; remark: listed apart in the source

With `c1cc2cc(-c3ccc(-c4cc5ccc(C6=NCCN6)cc5[nH]4)cc3)[nH]c2cc1C1=NCCN1` the MIC (Klebsiella pneumoniae) was 3.8 µg/mL (≈ 8.55 µM), the MIC (Pseudomonas aeruginosa) was 7.5 µg/mL (≈ 16.9 µM) and the MIC (Enterococcus faecalis [1]) was 0.2 µg/mL (≈ 0.45 µM). For the same molecule, the MIC (Enterococcus faecium) was < 0.1 µg/mL, the MIC [2] was 21 µg/mL (≈ 47.2 µM) and the MIC (Yersinia pestis [3]) was 3.4 µg/mL (≈ 7.65 µM). The MIC (Burkholderia mallei) was 1.7 µg/mL (≈ 3.82 µM), the MIC (Bacillus pumilus) was < 0.1 µg/mL and the MIC (Enterococcus faecalis [4]) was 0.2 µg/mL (≈ 0.45 µM). For the same molecule, the MIC (Burkholderia cepacia) was > 20 µg/mL, the Activity (Bacillus anthracis [5]) was 22% and the inhibition (Bacillus subtilis [6]) was “Active”. The MIC (Staphylococcus aureus [7]) was 0.2 µg/mL (≈ 0.45 µM), the MIC [8] was < 0.1 µg/mL and the MIC (Staphylococcus aureus [9]) was 0.3 µg/mL (≈ 0.675 µM). For the same molecule, the Activity (Bacillus subtilis [10]) was “Active”, the MIC [11] was < 0.1 µg/mL and the MIC (Staphylococcus aureus [12]) was 0.1 µg/mL (≈ 0.225 µM). It also gave an MIC (Bacillus licheniformis) of 0.7 µg/mL (≈ 1.57 µM), an MIC (Bacillus anthracis [13]) of 0.7 µg/mL (≈ 1.57 µM) and an MIC (Staphylococcus aureus [14]) of 0.3 µg/mL (≈ 0.675 µM). It also gave an Activity (Bacillus anthracis [15]) of 77%, an Activity (J774.A1) of 5% and an MIC (Escherichia coli) of 0.7 µg/mL (≈ 1.57 µM). The MIC (Enterococcus faecalis [16]) was 0.1 µg/mL (≈ 0.225 µM), the CC50 at 72 h [17] was 3 µg/mL and the MIC (Brevibacillus brevis) was 0.7 µg/mL (≈ 1.57 µM). The survival at 10 mg/kg (Staphylococcus aureus [18]) was 80%, the MIC (Bacillus anthracis [19]) was 0.3 µg/mL (≈ 0.675 µM) and the MIC (Staphylococcus aureus [20]) was “Active”. For the same molecule, the survival at 10 mg/kg (Yersinia pestis [21]) was 90%, the viability at 10 µM [22] was 94% and the inhibition (Bacillus anthracis [23]) was “inactive”. For the same molecule, the MIC (Bacillus subtilis [24]) was 0.2 µg/mL (≈ 0.45 µM), the MIC [25] was 1.7 µg/mL (≈ 3.82 µM) and the MIC (Bacillus anthracis [26]) was 1.1 µg/mL. The MIC (Priestia megaterium) was 0.3 µg/mL (≈ 0.675 µM), the MIC [27] was 0.1 µg/mL (≈ 0.225 µM) and the Activity (HeLa) was “Non-toxic”. For the same molecule, the survival at 10 mg/kg (Bacillus anthracis [28]) was 100%, the MBC (Bacillus anthracis [29]) was 0.7 µg/mL (≈ 1.57 µM) and the MIC (Bacillus anthracis [29]) was 0.3 µg/mL (≈ 0.675 µM). It also gave an MBC (Bacillus anthracis [30]) of 0.4 µg/mL (≈ 0.9 µM).
